# Assay results taken from ChEMBL document CHEMBL1134551, “The effect of 1,3-diaryl-[1H]-pyrazole-4-acetamides on glucose utilization in ob/ob mice” (2001).
# Assays:
# Mus musculus [1] = test: Percentage efficacy to normalize the blood glucose levels to that of normal mouse in ob/ob mouse after 3 days and 4 hours of 300 mg/kg dose administration.; format: functional
# In short: (§1)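 Adult male C57BL ob/ob mice, n = 6/group, matched on day-0 blood glucose; non-diabetic animals (<150 mg/dL basal) excluded. Oral dosing each morning days 1-3 in 0.5% CMC with 0.2% Tween-80. Tail-nick blood glucose by YSI analyzer. % efficacy = {1 − ([glc]cpd − 100)/([glc]veh − 100)} × 100. Significance by t-test vs vehicle, p < 0.05.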
# Mus musculus [2] = test: Percentage efficacy to normalize the blood glucose levels to that of normal mouse in ob/ob mouse after 3 days and 8 hours of 300 mg/kg dose administration.; format: functional; in short: as §1
# Mus musculus [3] = test: Percentage efficacy to normalize the blood glucose levels to that of normal mouse in ob/ob mouse after 3 days and 8 hours of 100 mg/kg dose administration; Nonsignificant; format: functional, organism-based; design: dose 100 mg/kg; in short: as §1
# Mus musculus [4] = test: Percentage efficacy to normalize the blood glucose levels to that of normal mouse in ob/ob mouse after 3 days and 4 hours of 100 mg/kg dose administration; Nonsignificant; format: functional, organism-based; design: dose 100 mg/kg; in short: as §1
# Mus musculus [5] = test: Percentage efficacy to normalize the blood glucose levels to that of normal mouse in ob/ob mouse after 3 days and 8 hours of 300 mg/kg dose administration; Nonsignificant; format: functional, organism-based; design: dose 300 mg/kg; in short: as §1
# Mus musculus [6] = test: Percentage efficacy to normalize the blood glucose levels to that of normal mouse in ob/ob mouse after 3 days and 4 hours of 300 mg/kg dose administration; Nonsignificant; format: functional, organism-based; design: dose 300 mg/kg; in short: as §1
# Mus musculus [7] = test: Percentage efficacy to normalize the blood glucose levels to that of normal mouse in ob/ob mouse after 3 days and 4 hours of 100 mg/kg dose administration.; format: functional; in short: as §1
# Mus musculus [8] = test: Percentage efficacy to normalize the blood glucose levels to that of normal mouse in ob/ob mouse after 3 days and 8 hours of 100 mg/kg dose administration.; format: functional; in short: as §1
# Mus musculus [9] = test: Percentage efficacy to normalize the blood glucose levels to that of normal mouse in ob/ob mouse after 3 days and 4 hours of 30 mg/kg dose administration; Nonsignificant; format: functional, organism-based; design: dose 30 mg/kg; in short: as §1
# Mus musculus [10] = test: Percentage efficacy to normalize the blood glucose levels to that of normal mouse in ob/ob mouse after 3 days and 8 hours of 30 mg/kg dose administration.; format: functional; in short: as §1
structure (smiles),measurement,setting,value
CN(C)C(=O)Cc1cn(-c2ccc(Cl)cc2)nc1-c1ccc(Cl)c(Cl)c1,Efficacy,Mus musculus [1],47%
same,Efficacy,Mus musculus [2],52%
CN(C)C(=O)Cc1cn(-c2cccc(C(F)(F)F)c2)nc1-c1ccc(-c2ccc(-c3ccccc3)cc2)cc1,Efficacy,Mus musculus [3],Not significant
same,Efficacy,Mus musculus [4],Not significant
CN(C)C(=O)Cc1cn(-c2cccc(C(F)(F)F)c2)nc1-c1ccc(C(C)(C)C)cc1,Efficacy,Mus musculus [3],Not significant
same,Efficacy,Mus musculus [4],Not significant
O=C(Cc1cn(-c2cccc(F)c2)nc1-c1ccc(Cl)c(Cl)c1)N1CCCC1,Efficacy,Mus musculus [1],74%
same,Efficacy,Mus musculus [2],75%
O=C(Cc1cn(-c2cccc(C(F)(F)F)c2)nc1-c1ccc(Cl)c(Cl)c1)N1CCOCC1,Efficacy,Mus musculus [5],Not significant
same,Efficacy,Mus musculus [6],Not significant
Cc1ccc(-c2nn(-c3cccc(C(F)(F)F)c3)cc2CC(=O)N(C)C)cc1,Efficacy,Mus musculus [1],58%
same,Efficacy,Mus musculus [2],36%
CN(C)C(=O)Cc1cn(-c2cccc(C(F)(F)F)c2)nc1-c1ccc2c(c1)C(C)(O)c1ccccc1-2 (stereo unspecified),Efficacy,Mus musculus [7],73%
same,Efficacy,Mus musculus [8],64%
CN(C)C(=O)Cc1cn(-c2ccc(F)cc2)nc1-c1ccc(Cl)c(Cl)c1,Efficacy,Mus musculus [1],84%
same,Efficacy,Mus musculus [2],39%
CN(C)C(=O)Cc1cn(-c2ccc(C(F)(F)F)cc2)nc1-c1ccc(Cl)c(Cl)c1,Efficacy,Mus musculus [1],45%
same,Efficacy,Mus musculus [2],37%
CN1CCN(C(=O)Cc2cn(-c3cccc(C(F)(F)F)c3)nc2-c2ccc(Cl)c(Cl)c2)CC1,Efficacy,Mus musculus [5],Not significant
same,Efficacy,Mus musculus [1],54%
O=C(Cc1cn(-c2cccc(C(F)(F)F)c2)nc1-c1ccc(Cl)c(Cl)c1)Nc1ccccc1,Efficacy,Mus musculus [5],Not significant
same,Efficacy,Mus musculus [6],Not significant
COc1ccc(-n2cc(CC(=O)N(C)C)c(-c3ccc(Cl)c(Cl)c3)n2)cc1,Efficacy,Mus musculus [1],39%
same,Efficacy,Mus musculus [2],35%
Cc1cc(C)cc(-n2cc(CC(=O)N(C)C)c(-c3ccc(Cl)c(Cl)c3)n2)c1,Efficacy,Mus musculus [5],Not significant
same,Efficacy,Mus musculus [6],Not significant
O=C(Cc1cn(-c2cccc(C(F)(F)F)c2)nc1-c1ccc(Cl)c(Cl)c1)N1CCCCC1,Efficacy,Mus musculus [5],Not significant
same,Efficacy,Mus musculus [6],Not significant
O=C(Cc1cn(-c2cccc(C(F)(F)F)c2)nc1-c1ccc(Cl)c(Cl)c1)N1CCN(C(c2ccccc2)c2ccccc2)CC1,Efficacy,Mus musculus [9],Not significant
same,Efficacy,Mus musculus [10],48%
same,Efficacy,Mus musculus [4],Not significant
same,Efficacy,Mus musculus [8],45%
CN(C(=O)Cc1cn(-c2cccc(C(F)(F)F)c2)nc1-c1ccc(Cl)c(Cl)c1)c1ccccc1,Efficacy,Mus musculus [5],Not significant
same,Efficacy,Mus musculus [1],57%
CN(C)C(=O)Cc1cn(-c2cccc(C(F)(F)F)c2)nc1-c1ccc2c(c1)Cc1ccccc1C2,Efficacy,Mus musculus [7],79%
same,Efficacy,Mus musculus [8],70%
CN(C)C(=O)Cc1cn(-c2cccc(C(F)(F)F)c2)nc1-c1cc2ccccc2c2ccccc12,Efficacy,Mus musculus [3],Not significant
same,Efficacy,Mus musculus [4],Not significant
CN(C)C(=O)Cc1cn(-c2cccc([N+](=O)[O-])c2)nc1-c1ccc(Cl)c(Cl)c1,Efficacy,Mus musculus [7],-72%
same,Efficacy,Mus musculus [8],-88%
CCOC(=O)Cc1cn(-c2cccc(C(F)(F)F)c2)nc1-c1ccc(Cl)c(Cl)c1,Efficacy,Mus musculus [5],Not significant
same,Efficacy,Mus musculus [6],Not significant
CN(C)C(=O)Cc1cn(-c2cccc(C(F)(F)F)c2)nc1-c1ccc2oc3ccccc3c2c1,Efficacy,Mus musculus [3],Not significant
same,Efficacy,Mus musculus [4],Not significant
Cc1cccc(-n2cc(CC(=O)N(C)C)c(-c3ccc(Cl)c(Cl)c3)n2)c1,Efficacy,Mus musculus [3],Not significant
same,Efficacy,Mus musculus [4],Not significant
CN(C)C(=O)Cc1cn(-c2cccc(C(F)(F)F)c2)nc1-c1ccc(Cl)cc1,Efficacy,Mus musculus [6],Not significant
same,Efficacy,Mus musculus [2],78%
CN(C)C(=O)Cc1cn(-c2cccc(C(F)(F)F)c2)nc1-c1ccc(-c2ccc(F)cc2)cc1,Efficacy,Mus musculus [4],Not significant
same,Efficacy,Mus musculus [8],81%
CN(C)C(=O)Cc1cn(-c2cccc(C(F)(F)F)c2)nc1-c1ccc(Cl)c(Cl)c1,Efficacy,Mus musculus [6],Not significant
same,Efficacy,Mus musculus [2],63%
CN(C)C(=O)Cc1cn(-c2cc(Cl)cc(Cl)c2)nc1-c1ccc(Cl)c(Cl)c1,Efficacy,Mus musculus [5],Not significant
same,Efficacy,Mus musculus [1],52%
CN(C)C(=O)Cc1cn(-c2cccc(C(F)(F)F)c2)nc1-c1cccc(-c2ccccc2)c1,Efficacy,Mus musculus [3],Not significant
same,Efficacy,Mus musculus [4],Not significant
